The test system of data set [1] is HeLa. The experiment in a line: Inhibition of HIV-1 infectivity using BAL-1 strain against HeLa cell line was determined. The class given is functional. Particulars: Homo sapiens.
Data set [2] in a line: Plasma clearance in dog (dosed as a mixture of five compounds at 0.5 mpk each via iv only). The class given is ADME, organism-based, Canis lupus familiaris. Conditions: read-out: Clp. An outline of the steps:
(§1)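 Dogs received a five-compound cassette by iv only, 0.5 mpk of each compound.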

Data set [3] can be described thus: in vivo. Conditions: dog, plasma, iv, 0.5 mg/kg.
For data set [4], the system named is Canis familiaris. As to the kind of experiment: Oral AUCN in dog (dosed at 0.5 mpk iv ). Particulars: in vivo, 0.5 mg/kg.
The nature of data set [5]: Half life in dog (dosed as a mixture of five compounds at 0.5 mpk each via iv only). The class given is ADME, organism-based, Canis lupus familiaris. Particulars: in vivo. An outline of the steps:
as §1

The nature of data set [6]: in vivo. Conditions: dog.
The subject of data set [7] is HeLa. As to the kind of experiment: Antiviral activities in a cell culture HIV-1 infectivity inhibition assay using HeLa cells plus 50% normal human serum. The class given is functional.
The test system of data set [8] is Canis familiaris. The experiment in a line: […] AUCN in dog (dosed as a mixture of five compounds at 0.5 mpk each via iv only). The data set is classed as ADME, organism-based, Canis lupus familiaris. Conditions: in vivo.

As usually defined, the IC90 is the point of the concentration-response curve where the effect stands at 90%. A word on the half-life: it is the time needed for the level to fall by half in the phase considered.

For `CCn1nc(Cc2ccccc2)cc1C1CCN(C[C@H]2CN([C@@H](C(=O)O)C3CCCCC3)C[C@@H]2c2ccccc2)CC1`, in data set [1], the IC90 worked out at 0.4 nM.

As to `CCn1nc(Cc2ccccc2)cc1C1CCN(C[C@H]2CN([C@@H](C(=O)O)C(C)(C)C)C[C@@H]2c2cccc(F)c2)CC1`, the clearance in data set [2] stood at 25 mL/min/kg; in data set [3], 13 mL/min/kg. The values for the AUC N in data set [4] and in data set [8] were 2.3 µM hr dose-1 and 1.2 uM hr dose-1, respectively. Further, the half-life in data set [5] is 45 min; in data set [6], 38.4 min. Moreover, in data set [7], the IC90 came to 100 nM.

The values are drawn from ChEMBL document CHEMBL1147446, “Antagonists of human CCR5 receptor containing 4-(pyrazolyl)piperidine side chains. Part 3: SAR studies on the benzylpyrazole segment” (Bioorg Med Chem Lett, 2004).
